Measured values taken from ChEMBL document CHEMBL1132183 (J Med Chem, 1999).

Legend:
[1] = target: T1, Alpha-1D adrenergic receptor (Rattus norvegicus) (UniProt P23944); experiment: Eudisimic ratio(ER) is the antilog of the defference between the pKb and pD2 values against alpha-1D-adrenoceptor subtype; format: functional
T1 sequence (whole entry): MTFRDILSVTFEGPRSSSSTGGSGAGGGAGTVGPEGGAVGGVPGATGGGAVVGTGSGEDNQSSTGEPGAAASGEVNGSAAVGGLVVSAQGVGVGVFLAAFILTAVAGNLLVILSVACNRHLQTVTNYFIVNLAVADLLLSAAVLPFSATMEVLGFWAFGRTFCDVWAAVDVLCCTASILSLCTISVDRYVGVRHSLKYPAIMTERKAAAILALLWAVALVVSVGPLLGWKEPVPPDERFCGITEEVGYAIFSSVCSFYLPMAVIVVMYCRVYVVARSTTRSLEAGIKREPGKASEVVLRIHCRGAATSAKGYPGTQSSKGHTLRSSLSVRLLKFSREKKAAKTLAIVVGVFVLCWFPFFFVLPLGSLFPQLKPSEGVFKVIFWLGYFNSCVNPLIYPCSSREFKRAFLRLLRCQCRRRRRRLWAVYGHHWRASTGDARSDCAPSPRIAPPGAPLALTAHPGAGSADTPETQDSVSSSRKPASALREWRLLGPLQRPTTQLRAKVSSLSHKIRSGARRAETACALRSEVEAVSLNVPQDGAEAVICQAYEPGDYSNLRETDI
Procedure, shortened: (§1)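 Eudismic ratio is the antilog of the difference between the pKb (functional α1 tissue assays) or pD2 (5-HT1A [35S]GTPγS stimulation) of the eutomer and that of its distomer.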

[2] = target: T2, Alpha-1B adrenergic receptor (Homo sapiens, UniProt P35368); experiment: Ability to displace [3H]prazosin from human cloned Alpha-1B adrenergic receptor
T2 sequence (P35368 whole entry): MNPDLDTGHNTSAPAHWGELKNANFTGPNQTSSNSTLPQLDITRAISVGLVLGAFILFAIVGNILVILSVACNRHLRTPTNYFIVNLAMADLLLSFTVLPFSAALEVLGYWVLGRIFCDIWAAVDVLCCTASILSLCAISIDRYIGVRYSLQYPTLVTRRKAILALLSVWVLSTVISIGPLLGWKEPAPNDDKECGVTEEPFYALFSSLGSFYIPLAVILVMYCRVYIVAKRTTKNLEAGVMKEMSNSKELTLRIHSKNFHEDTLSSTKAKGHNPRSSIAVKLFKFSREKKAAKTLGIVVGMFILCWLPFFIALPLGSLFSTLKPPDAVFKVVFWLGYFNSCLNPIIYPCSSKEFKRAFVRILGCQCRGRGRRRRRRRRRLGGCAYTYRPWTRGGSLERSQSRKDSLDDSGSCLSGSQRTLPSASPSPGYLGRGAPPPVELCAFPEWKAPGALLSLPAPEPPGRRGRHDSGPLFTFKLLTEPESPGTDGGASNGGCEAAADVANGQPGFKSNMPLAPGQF
Procedure, shortened: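 Competition binding at cloned human α1 subtypes stably expressed in CHO cells: membranes (30 μg protein) incubated 30 min at 25 °C in 50 mM Tris-HCl pH 7.4 with 0.1–0.4 nM [3H]prazosin and competitor (1 pM–10 μM). Nonspecific binding with 10 μM phentolamine; filtration and scintillation counting. Ki by Cheng–Prusoff; 2–3 experiments in triplicate.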

[3] = target: T3, Alpha-1A adrenergic receptor (Rattus norvegicus) (UniProt P43140); experiment: Eudisimic ratio(ER) is the antilog of the defference between the pKb and pD2 values against Alpha-1A adrenergic receptor; procedure, shortened: as §1
T3 sequence (whole entry): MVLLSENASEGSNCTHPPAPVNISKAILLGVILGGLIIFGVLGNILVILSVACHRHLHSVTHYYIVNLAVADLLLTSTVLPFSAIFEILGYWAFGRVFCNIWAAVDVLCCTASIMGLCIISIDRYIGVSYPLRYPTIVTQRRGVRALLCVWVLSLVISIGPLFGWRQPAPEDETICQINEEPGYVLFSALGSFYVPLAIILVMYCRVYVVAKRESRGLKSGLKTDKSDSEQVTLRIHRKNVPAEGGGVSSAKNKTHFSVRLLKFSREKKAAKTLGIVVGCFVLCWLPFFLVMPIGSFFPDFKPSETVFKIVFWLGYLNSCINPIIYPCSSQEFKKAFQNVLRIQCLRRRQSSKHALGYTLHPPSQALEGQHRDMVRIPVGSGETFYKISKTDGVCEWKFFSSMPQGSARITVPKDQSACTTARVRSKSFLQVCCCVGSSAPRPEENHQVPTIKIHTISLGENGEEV

[4] = target: T3, Alpha-1A adrenergic receptor (Rattus norvegicus); experiment: Eudisimic ratio(ER) is the antilog of the defference between the pKb and pD2 values against Alpha-1A adrenergic receptor subtype; procedure, shortened: as §1
[5] = target: T4, 5-hydroxytryptamine receptor 1A (Homo sapiens) (UniProt P08908); experiment: Eudisimic ratio(ER) is the antilog of the difference between the pKb and pD2 values against 5-hydroxytryptamine 1A receptor; format: functional; procedure, shortened: as §1
T4 sequence (whole entry): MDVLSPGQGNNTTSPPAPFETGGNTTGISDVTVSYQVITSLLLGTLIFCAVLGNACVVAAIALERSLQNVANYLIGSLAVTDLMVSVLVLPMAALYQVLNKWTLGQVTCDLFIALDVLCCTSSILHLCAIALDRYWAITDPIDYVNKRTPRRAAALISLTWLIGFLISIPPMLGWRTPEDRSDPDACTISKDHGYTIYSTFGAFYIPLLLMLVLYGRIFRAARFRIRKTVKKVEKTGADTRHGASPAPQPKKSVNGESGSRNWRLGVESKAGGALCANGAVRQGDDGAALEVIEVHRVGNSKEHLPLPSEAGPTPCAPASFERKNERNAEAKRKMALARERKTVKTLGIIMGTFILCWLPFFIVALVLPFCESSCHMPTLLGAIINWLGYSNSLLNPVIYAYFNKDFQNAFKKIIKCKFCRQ

O[C@@H]1[C@H](NC[C@H]2COc3ccccc3O2)CC[C@H]1Oc1ccccc1
ER [1]: 33 | Ki [2]: 46.8 nM | ER [3]: > 35

O[C@H]1[C@@H](NC[C@H]2COc3ccccc3O2)CC[C@@H]1Oc1ccccc1
ER [4]: 3 | ER [5]: 27
